pKi: −log10 of the molar value.
Experiments:
Procathepsin L [1] = target: T1, Procathepsin L (Homo sapiens, UniProt P07711); experiment: Inhibition of human Cathepsin L by fluorescence assay based Cheng-Prusoff equation analysis
Method in brief: (§1)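 Fluorescence-based enzymatic assay against human cathepsin L, run as previously described. IC50 was measured, and Ki was then calculated from it with the Cheng-Prusoff equation.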

[2] = Lipophilicity, logD of the compound; type: physicochemical; conditions: octanol/water
Procathepsin L [3] = target: T1, Procathepsin L; experiment: Inhibition of human Cathepsin L; method in brief: as §1

T1 sequence (P07711 whole entry): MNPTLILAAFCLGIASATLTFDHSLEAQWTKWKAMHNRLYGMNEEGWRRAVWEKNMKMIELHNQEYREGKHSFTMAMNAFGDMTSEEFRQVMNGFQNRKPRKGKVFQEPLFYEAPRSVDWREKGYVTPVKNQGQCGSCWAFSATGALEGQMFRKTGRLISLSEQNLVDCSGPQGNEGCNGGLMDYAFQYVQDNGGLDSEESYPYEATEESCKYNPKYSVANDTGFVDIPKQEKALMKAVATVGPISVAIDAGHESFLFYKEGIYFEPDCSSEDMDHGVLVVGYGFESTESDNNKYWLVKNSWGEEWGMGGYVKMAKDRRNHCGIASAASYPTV

Compound: N#Cc1ncc(F)c(N(CCC2CCOCC2)Cc2ccc3c(c2)OCO3)n1
- pKi (Procathepsin L [1]): 5.55
- logD [2]: 3.46

Compound: COc1cccc(CCCN(Cc2ccc3c(c2)OCO3)c2nc(C#N)ncc2F)c1
- pKi (Procathepsin L [1]): 7.52

Compound: N#Cc1ncc(F)c(N(Cc2ccc3c(c2)OCO3)CC2CCCC2)n1
- pKi (Procathepsin L [1]): 7.92

Compound: N#Cc1ncc(F)c(N(CCOc2ccc3ccccc3c2)Cc2ccc3c(c2)OCO3)n1
- pKi (Procathepsin L [1]): 6.91

Compound: N#Cc1ncc(F)c(N(CCc2ccccc2)Cc2ccc3c(c2)OCO3)n1
- pKi (Procathepsin L [1]): 6.66

Compound: Cc1cc(OCCN(Cc2ccc3c(c2)OCO3)c2nc(C#N)ncc2F)cc(C)c1Cl
- pKi (Procathepsin L [1]): 5.84
- logD [2]: 2.32

Compound: N#Cc1ncc(F)c(N(Cc2ccc3c(c2)OCO3)c2ccc(OCC(F)(F)F)cc2)n1
- pKi (Procathepsin L [1]): < 5.29

Compound: N#Cc1ncc(F)c(N(Cc2ccc3c(c2)OCO3)CC2CC2)n1
- pKi (Procathepsin L [1]): 7.11
- logD [2]: 3.02

Compound: CC1(N(Cc2ccc3c(c2)OCO3)c2nc(C#N)ncc2F)CC1
- pKi (Procathepsin L [1]): < 5.29
- logD [2]: 3.38

Compound: Cc1nc2n(c(=O)c1CCN(Cc1ccc3c(c1)OCO3)c1nc(C#N)ncc1F)CCCC2
- pKi (Procathepsin L [1]): 5.76
- logD [2]: 2.96

Compound: N#Cc1ncc(F)c(N(Cc2ccc3c(c2)OCO3)C2CCCCC2)n1
- pKi (Procathepsin L [3]): 6.70

Compound: N#Cc1ncc(F)c(N(CCc2ccccn2)Cc2ccc3c(c2)OCO3)n1
- pKi (Procathepsin L [1]): 5.41
- logD [2]: 3.39

Compound: Cc1nsc(N2CCC(N(Cc3ccc4c(c3)OCO4)c3nc(C#N)ncc3F)CC2)n1
- pKi (Procathepsin L [1]): 6.39
- logD [2]: 3.49

Compound: N#Cc1ncc(F)c(N(Cc2ccc3c(c2)OCO3)c2ccccc2)n1
- pKi (Procathepsin L [1]): 5.74
- logD [2]: 3.44

Compound: N#Cc1ncc(F)c(N(CCc2ccc(F)cc2)Cc2ccc3c(c2)OCO3)n1
- pKi (Procathepsin L [1]): 6.55

Compound: N#Cc1ncc(F)c(N(Cc2ccc3c(c2)OCO3)[C@H]2CC[C@H](C(F)(F)F)CC2)n1
- pKi (Procathepsin L [1]): < 5.29

Compound: CSc1cccc(N(Cc2ccc3c(c2)OCO3)c2nc(C#N)ncc2F)c1
- pKi (Procathepsin L [1]): 5.29

Compound: N#Cc1ncc(F)c(N(CCCc2noc(-c3ccccc3)n2)Cc2ccc3c(c2)OCO3)n1
- pKi (Procathepsin L [1]): 7.04

Compound: CC(C)[C@H]1CC[C@@H](N(Cc2ccc3c(c2)OCO3)c2nc(C#N)ncc2F)CC1
- pKi (Procathepsin L [1]): 5.52
- logD [2]: 2.74

Compound: N#Cc1ncc(F)c(N(Cc2ccc3c(c2)OCO3)c2cccc(OCc3ccccc3)c2)n1
- pKi (Procathepsin L [1]): < 5.29

Compound: N#Cc1ncc(F)c(N(CCOc2ccc(Cl)cc2)Cc2ccc3c(c2)OCO3)n1
- pKi (Procathepsin L [1]): 6.78

Compound: N#Cc1ncc(F)c(N(Cc2ccc3c(c2)OCO3)c2ccc(F)cc2)n1
- pKi (Procathepsin L [1]): 6.02
- logD [2]: 3.49

Compound: N#Cc1ncc(F)c(N(Cc2ccc3c(c2)OCO3)c2ccc(OCC3CC3)cc2)n1
- pKi (Procathepsin L [1]): < 5.29

Compound: N#Cc1ncc(F)c(N(Cc2ccccc2)Cc2ccc3c(c2)OCO3)n1
- pKi (Procathepsin L [1]): < 5.29

Compound: N#Cc1cccc(CCN(Cc2ccc3c(c2)OCO3)c2nc(C#N)ncc2F)c1
- pKi (Procathepsin L [1]): 6.52
- logD [2]: 2.12

Compound: N#Cc1ncc(F)c(N(CCc2ccncc2)Cc2ccc3c(c2)OCO3)n1
- pKi (Procathepsin L [1]): 6.30
- logD [2]: 3.15

Compound: CC(C)=CCN(Cc1ccc2c(c1)OCO2)c1nc(C#N)ncc1F
- pKi (Procathepsin L [1]): 6.00

Compound: N#Cc1ncc(F)c(N(CCOc2ccccc2)Cc2ccc3c(c2)OCO3)n1
- pKi (Procathepsin L [1]): 7.11

Compound: CNCCc1cccc(N(Cc2ccc3c(c2)OCO3)c2nc(C#N)ncc2F)c1
- pKi (Procathepsin L [1]): < 5.29

Compound: N#Cc1ncc(F)c(N(Cc2ccc3c(c2)OCO3)c2ccc(Oc3cccnc3)cc2)n1
- pKi (Procathepsin L [1]): 5.99

Compound: N#Cc1ncc(F)c(N(Cc2ccc3c(c2)OCO3)C2CCSCC2)n1
- pKi (Procathepsin L [1]): 6.29
- logD [2]: 3.61

Compound: N#Cc1ncc(F)c(N(CCc2ccsc2)Cc2ccc3c(c2)OCO3)n1
- pKi (Procathepsin L [1]): 6.17

Compound: N#Cc1ncc(F)c(N(CCCc2ccc(Cl)cc2)Cc2ccc3c(c2)OCO3)n1
- pKi (Procathepsin L [1]): 7.57

Compound: N#Cc1nc(N2CCOCC2)nc(N(Cc2ccc(Cl)cc2)C2CCCCC2)n1
- pKi (Procathepsin L [3]): 7.89

Compound: N#Cc1ncc(F)c(N(CCc2cccc(Br)c2)Cc2ccc3c(c2)OCO3)n1
- pKi (Procathepsin L [1]): 6.45

Compound: N#Cc1ncc(F)c(N(Cc2ccc(Cl)cc2)Cc2ccc3c(c2)OCO3)n1
- pKi (Procathepsin L [1]): < 5.29

Compound: N#Cc1ncc(F)c(N(CCC(F)(F)F)Cc2ccc3c(c2)OCO3)n1
- pKi (Procathepsin L [1]): 7.60
- logD [2]: 3.16

Compound: N#Cc1ncc(F)c(N(Cc2ccc3c(c2)OCO3)[C@H]2CC[C@@H](C(F)(F)F)CC2)n1
- pKi (Procathepsin L [1]): 5.46

Source: ChEMBL document CHEMBL4007486, “Prospective Evaluation of Free Energy Calculations for the Prioritization of Cathepsin L Inhibitors” (J Med Chem, 2017)
